Several values for one entry are separate records, joined by “and”; a condition that tells them apart may be missing. Equal values may be shown once.
Test system: Fibroblast
Test: Multiplex assay against human fibroblast
Format: toxicity, cell-based
In short: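 Live cells were stained at seeding with Hoechst33342, BioTracker Green Microtubule Cytoskeleton Dye, MitoTracker Red and Annexin V Alexa Fluor 680. Following compound addition, they were imaged on a CQ1 microscope at 37°C and 5% CO2 and gated by CellPathfinder machine learning into Hoechst high-intensity objects or normal cells, with normal cells split into healthy, pyknosed or fragmented nuclei and pyknosed cells into mitotic or apoptotic. Tubulin, mitochondrial-mass and membrane-permeability phenotypes are per cents of healthy-nucleus cells.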

[1] = 12 h, 1 µM, compound concentration 1 uM
[2] = 12 h, 10 µM, compound concentration 10 uM
[3] = 24 h, 1 µM, compound concentration 1 uM
[4] = 24 h, 10 µM, compound concentration 10 uM
[5] = 48 h, 1 µM, compound concentration 1 uM
[6] = 48 h, 10 µM, compound concentration 10 uM

`COC(=O)C1=C(C)NC(C)=C(C(=O)OC(C)C)C1c1cccc2nonc12` (configuration not stated) [ISRADIPINE] was tested, and the “Population Apoptotic (%)” value [1] was 16.67% and 18.92%, the “Population Fragmented Nuclei (%)” value [1] was 8.07% and 3.38% and the “Population Healthy Nuclei (%)” value [1] was 65.84% and 81.01%. The “Population Hoechst High Intensity Objects (%)” value [1] was 0%, the “Population Membrane Permeable-Phenotype (%)” value [1] was 3.77% and 3.12% and the “Population Mitochondria Different-Phenotype (%)” value [1] was 7.55% and 11.98%. For the same compound, the “Population Mitotic Cells (%)” value [1] was 83.33% and 81.08%, the “Population Normal (%)” value [1] was 100% and the “Population Pyknosed Nuclei (%)” value [1] was 26.09% and 15.61%. The “Population Tubulin-Different-Phenotype (%)” value [1] was 15.09% and 16.15%, the “Total Cell Count” value [1] was 161 and 237 and the “Population Fragmented Nuclei (%)” value [2] was 12.61% and 3.08%. For the same compound, the “Population Healthy Nuclei (%)” value [2] was 63.04% and 75.33%, the “Population Hoechst High Intensity Objects (%)” value [2] was 0% and the “Population Membrane Permeable-Phenotype (%)” value [2] was 5.52% and 7.02%. For the same compound, the “Population Mitochondria Different-Phenotype (%)” value [2] was 17.24% and 19.3%, the “Population Mitotic Cells (%)” value [2] was 94.64% and 77.55% and the “Population Normal (%)” value [2] was 100%. For the same compound, the “Population Pyknosed Nuclei (%)” value [2] was 24.35% and 21.59%, the “Population Tubulin-Different-Phenotype (%)” value [2] was 40% and 48.54% and the “Total Cell Count” value [2] was 230 and 227. The “Population Apoptotic (%)” value [3] was 18.52% and 21.74%, the “Population Fragmented Nuclei (%)” value [3] was 12.43% and 8.5% and the “Population Healthy Nuclei (%)” value [3] was 72.97% and 82.19%. The “Population Hoechst High Intensity Objects (%)” value [3] was 0%, the “Population Membrane Permeable-Phenotype (%)” value [3] was 5.93% and 2.46% and the “Population Mitochondria Different-Phenotype (%)” value [3] was 1.48% and 4.93%. For the same compound, the “Population Mitotic Cells (%)” value [3] was 81.48% and 78.26%, the “Population Normal (%)” value [3] was 100% and the “Population Pyknosed Nuclei (%)” value [3] was 14.59% and 9.31%. For the same compound, the “Population Tubulin-Different-Phenotype (%)” value [3] was 12.59% and 16.26%, the “Total Cell Count” value [3] was 185 and 247 and the “Population Fragmented Nuclei (%)” value [4] was 9.72% and 2.69%. For the same compound, the “Population Healthy Nuclei (%)” value [4] was 68.83% and 76.23%, the “Population Hoechst High Intensity Objects (%)” value [4] was 0% and the “Population Membrane Permeable-Phenotype (%)” value [4] was 4.12%. For the same compound, the “Population Mitochondria Different-Phenotype (%)” value [4] was 8.82% and 15.88%, the “Population Mitotic Cells (%)” value [4] was 98.11% and 80.85% and the “Population Normal (%)” value [4] was 100%. The “Population Pyknosed Nuclei (%)” value [4] was 21.46% and 21.08%, the “Population Tubulin-Different-Phenotype (%)” value [4] was 39.41% and 47.06% and the “Total Cell Count” value [4] was 247 and 223. The “Population Apoptotic (%)” value [5] was 30% and 23.53%, the “Population Fragmented Nuclei (%)” value [5] was 7.14% and 6.07% and the “Population Healthy Nuclei (%)” value [5] was 81.87% and 87.04%. For the same compound, the “Population Hoechst High Intensity Objects (%)” value [5] was 0%, the “Population Membrane Permeable-Phenotype (%)” value [5] was 2.01% and 1.4% and the “Population Mitotic Cells (%)” value [5] was 70% and 76.47%. The “Population Normal (%)” value [5] was 100%, the “Population Pyknosed Nuclei (%)” value [5] was 10.99% and 6.88% and the “Population Tubulin-Different-Phenotype (%)” value [5] was 10.07% and 17.21%. For the same compound, the “Total Cell Count” value [5] was 182 and 247, the “Population Apoptotic (%)” value [6] was 33.33% and 50% and the “Population Fragmented Nuclei (%)” value [6] was 9.58% and 5.05%. The “Population Healthy Nuclei (%)” value [6] was 85.42% and 89.45%, the “Population Hoechst High Intensity Objects (%)” value [6] was 0% and the “Population Membrane Permeable-Phenotype (%)” value [6] was 1.46% and 8.72%. For the same compound, the “Population Mitochondria Different-Phenotype (%)” value [6] was 14.63% and 8.72%, the “Population Mitotic Cells (%)” value [6] was 66.67% and 50% and the “Population Normal (%)” value [6] was 100%. The “Population Pyknosed Nuclei (%)” value [6] was 5% and 5.5%, the “Population Tubulin-Different-Phenotype (%)” value [6] was 24.39% and 55.38% and the “Total Cell Count” value [6] was 240 and 218.
In the case of `CN1[C@@H](CC(=O)c2ccccc2)CCC[C@H]1C[C@H](O)c1ccccc1.Cl` [LOBELINE HYDROCHLORIDE], the “Population Apoptotic (%)” value [1] is reported as 11.11% and 18.52%, the “Population Fragmented Nuclei (%)” value [1] is reported as 12.29% and 4.19% and the “Population Healthy Nuclei (%)” value [1] is reported as 57.54% and 81.68%. For the same compound, the “Population Hoechst High Intensity Objects (%)” value [1] was 0%, the “Population Membrane Permeable-Phenotype (%)” value [1] was 3.88% and 3.21% and the “Population Mitochondria Different-Phenotype (%)” value [1] was 13.59% and 7.05%. For the same compound, the “Population Mitotic Cells (%)” value [1] was 88.89% and 81.48%, the “Population Normal (%)” value [1] was 100% and the “Population Pyknosed Nuclei (%)” value [1] was 30.17% and 14.14%. The “Population Tubulin-Different-Phenotype (%)” value [1] was 15.53% and 14.1%, the “Total Cell Count” value [1] was 179 and 191 and the “Population Apoptotic (%)” value [2] was 16.36% and 11.43%. The “Population Fragmented Nuclei (%)” value [2] was 9.48% and 12.07%, the “Population Healthy Nuclei (%)” value [2] was 64.45% and 72.84% and the “Population Hoechst High Intensity Objects (%)” value [2] was 0%. The “Population Membrane Permeable-Phenotype (%)” value [2] was 8.09% and 4.73%, the “Population Mitochondria Different-Phenotype (%)” value [2] was 25% and 14.79% and the “Population Mitotic Cells (%)” value [2] was 83.64% and 88.57%. For the same compound, the “Population Normal (%)” value [2] was 100%, the “Population Pyknosed Nuclei (%)” value [2] was 26.07% and 15.09% and the “Population Tubulin-Different-Phenotype (%)” value [2] was 35.29% and 43.2%. The “Total Cell Count” value [2] was 211 and 232, the “Population Fragmented Nuclei (%)” value [3] was 8.95% and 0.5% and the “Population Healthy Nuclei (%)” value [3] was 64.21% and 85.07%. For the same compound, the “Population Hoechst High Intensity Objects (%)” value [3] was 0%, the “Population Membrane Permeable-Phenotype (%)” value [3] was 3.28% and 3.51% and the “Population Mitochondria Different-Phenotype (%)” value [3] was 11.48% and 7.02%. For the same compound, the “Population Mitotic Cells (%)” value [3] was 96.08% and 82.76%, the “Population Normal (%)” value [3] was 100% and the “Population Pyknosed Nuclei (%)” value [3] was 26.84% and 14.43%. The “Population Tubulin-Different-Phenotype (%)” value [3] was 28.69% and 18.13%, the “Total Cell Count” value [3] was 190 and 201 and the “Population Fragmented Nuclei (%)” value [4] was 9.69% and 11.42%. The “Population Healthy Nuclei (%)” value [4] was 75.77% and 77.95%, the “Population Hoechst High Intensity Objects (%)” value [4] was 0% and the “Population Membrane Permeable-Phenotype (%)” value [4] was 2.33% and 2.02%. For the same compound, the “Population Mitochondria Different-Phenotype (%)” value [4] was 22.09% and 12.12%, the “Population Mitotic Cells (%)” value [4] was 93.94% and 66.67% and the “Population Normal (%)” value [4] was 100%. For the same compound, the “Population Pyknosed Nuclei (%)” value [4] was 14.54% and 10.63%, the “Population Tubulin-Different-Phenotype (%)” value [4] was 43.02% and 41.41% and the “Total Cell Count” value [4] was 227 and 254. The “Population Apoptotic (%)” value [5] was 23.08% and 23.53%, the “Population Fragmented Nuclei (%)” value [5] was 9.22% and 3.83% and the “Population Healthy Nuclei (%)” value [5] was 84.47% and 88.04%. For the same compound, the “Population Hoechst High Intensity Objects (%)” value [5] was 0%, the “Population Membrane Permeable-Phenotype (%)” value [5] was 1.15% and 1.63% and the “Population Mitochondria Different-Phenotype (%)” value [5] was 8.62% and 3.26%. For the same compound, the “Population Mitotic Cells (%)” value [5] was 76.92% and 76.47%, the “Population Normal (%)” value [5] was 100% and the “Population Pyknosed Nuclei (%)” value [5] was 6.31% and 8.13%. The “Population Tubulin-Different-Phenotype (%)” value [5] was 9.2% and 7.07%, the “Total Cell Count” value [5] was 206 and 209 and the “Population Apoptotic (%)” value [6] was 30.77% and 35.71%. For the same compound, the “Population Fragmented Nuclei (%)” value [6] was 10.79% and 10.97%, the “Population Healthy Nuclei (%)” value [6] was 83.82% and 83.12% and the “Population Hoechst High Intensity Objects (%)” value [6] was 0%. The “Population Membrane Permeable-Phenotype (%)” value [6] was 1.98% and 6.09%, the “Population Mitochondria Different-Phenotype (%)” value [6] was 11.39% and 5.58% and the “Population Mitotic Cells (%)” value [6] was 69.23% and 64.29%. For the same compound, the “Population Normal (%)” value [6] was 100%, the “Population Pyknosed Nuclei (%)” value [6] was 5.39% and 5.91% and the “Population Tubulin-Different-Phenotype (%)” value [6] was 12.38% and 25.89%. The “Total Cell Count” value [6] was 241 and 237.

— ChEMBL document CHEMBL5724801, “EUbOPEN Chemogenomics Library - Multiplex” (2024)
